Source: PubChem BioAssay AID493079 (The Scripps Research Institute Molecular Screening Center, 2011)
Activity calls are given as the source filed them.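 Rule for the calls: active = IC50 of 10 µM or lower for blocking Epstein-Barr viral protein EBNA-1 from binding DNA; inactive = IC50 above 10 µM.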

Molecular target: EBNA-1 DNA-binding domain (Epstein-Barr virus)
Test: EBNA-1 DNA-binding inhibitor potency, late-stage follow-up, biochemical, fluorescence polarization, dose response, assay provider data (AID 493079)
Details: recombinant EBNA1 DBD, Cy5-DNA fluorescence polarization
Procedure, shortened: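 Read-out basis: IC50 from lowered polarization, reflecting more unbound DNA probe | Material: EBNA-1 DBD (aa 448-610), E. coli-expressed | Doses: Compound dose-response series | Also added: Cy5-labelled DNA hairpin probe, 36-bp oligonucleotide | Technique: Cy5 fluorescence polarization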

Structure (SMILES) | IC50
CS(=O)(=O)c1ccc2nc(NC(=O)c3ccccc3F)sc2c1 | > 148 µM (inactive)
COc1ccc2nc(NC(=O)c3ccc(C)c(C)c3)sc2c1 | > 148 µM (inactive)
Cc1ccc(C(=O)Nc2nc3cc(Br)ccc3s2)cc1C | > 148 µM (inactive)
CS(=O)(=O)c1ccc2nc(NC(=O)c3cccc(Cl)c3)sc2c1 | > 148 µM (inactive)
COc1cccc(C(=O)Nc2nc3ccc(S(C)(=O)=O)cc3s2)c1 | inactive
COc1cccc2sc(NC(=O)c3ccc(C)c(C)c3)nc12 | > 148 µM (inactive)
COc1ccccc1C(=O)Nc1nc2ccc(S(C)(=O)=O)cc2s1 | > 148 µM (inactive)
COc1ccc(C(=O)Nc2nc3ccc(S(C)(=O)=O)cc3s2)cc1 | inactive
Cc1ccc(C(=O)Nc2nc3cc(F)ccc3s2)cc1C | > 148 µM (inactive)
CS(=O)(=O)c1ccc2nc(NC(=O)c3ccc(Cl)cc3)sc2c1 | inactive
COc1ccc2sc(NC(=O)c3ccc(C)c(C)c3)nc2c1 | > 148 µM (inactive)
Cc1cccc(C(=O)Nc2nc3ccc(S(C)(=O)=O)cc3s2)c1 | inactive
CS(=O)(=O)c1ccc2nc(NC(=O)c3cccc(F)c3)sc2c1 | > 148 µM (inactive)
Cc1ccc(C(=O)Nc2nc3ccc(Br)cc3s2)cc1C | > 148 µM (inactive)
Cc1ccc(C(=O)Nc2nc3ccc(S(C)(=O)=O)cc3s2)cc1 | > 148 µM (inactive)

Other lines, results leading:

IC50 | Structure (SMILES)
> 148 µM (inactive) | Cc1ccccc1-n1nnnc1SCC(=O)c1cc(C)n(CC2CCCO2)c1C (stereo not given)
> 148 µM (inactive) | Cc1cccc(-n2nnnc2SCC(=O)c2cc(C)n(CC3CCCO3)c2C)c1 (stereo not given)
5.47 µM | Cc1ccc(-n2nnnc2SCC(=O)c2cc(C)n(CC3CCCO3)c2C)cc1 (stereo not given)
inactive | COc1ccc(-n2nnnc2SCC(=O)c2cc(C)n(CC3CCCO3)c2C)cc1 (stereo not given)
> 148 µM (inactive) | COCCn1c(C)cc(C(=O)CSc2nnnn2-c2ccccc2)c1C
> 148 µM (inactive) | Cc1cc(C(=O)CSc2nnnn2-c2ccc(Cl)cc2)c(C)n1CC1CCCO1 (stereo not given)
> 148 µM (inactive) | CCn1c(C)cc(C(=O)CSc2nnnn2-c2ccccc2)c1C
> 148 µM (inactive) | Cc1cc(C(=O)CSc2nnnn2-c2ccccc2)c(C)n1Cc1cccs1
> 148 µM (inactive) | Cc1ccccc1C(=O)Nc1nc2ccc(S(C)(=O)=O)cc2s1
> 148 µM (inactive) | CS(=O)(=O)c1ccc2nc(NC(=O)c3ccccc3Cl)sc2c1
> 148 µM (inactive) | O=C(CSc1nnnn1-c1ccccc1)c1ccn(CC2CCCO2)c1 (stereo not given)
> 148 µM (inactive) | Cc1cc(C(=O)CSc2nnnn2C)c(C)n1CC1CCCO1 (stereo not given)
inactive | Cc1cc(C(=O)CSc2nnnn2-c2ccccc2)c(C)n1C
inactive | Cc1cc(C(=O)CSc2nnnn2C2CC2)c(C)n1CC1CCCO1 (stereo not given)
> 148 µM (inactive) | Cc1cc(C(=O)CSc2nnnn2-c2cccc(F)c2)c(C)n1CC1CCCO1 (stereo not given)
